Test results from ChEMBL document CHEMBL1138398, “Design and synthesis of novel bis(L-amino acid) ester prodrugs of 9-[2-(phosphonomethoxy)ethyl]adenine (PMEA) with improved anti-HBV activity” (Bioorg Med Chem Lett, 2007).
Each block holds one compound with its values, some of them ahead of it.

What was measured:
HepG2 = assay: Cytotoxicity against HepG2 2.2.15 cells; format: functional; settings: Homo sapiens
Procedure, shortened: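 HepG2 2.2.15 cells exposed to compound; CC50 defined as the concentration causing 50% extinction of the cells.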

Hepatitis B virus = assay: Antiviral activity against HBV assessed as inhibition of cytoplasmic HBV-DNA synthesis; format: functional, organism-based
Procedure, shortened: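 Run in HepG2 2.2.15 cells; EC50 taken as the concentration giving 50% inhibition of cytoplasmic HBV-DNA synthesis.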

[1] = Selectivity index, ratio of CC50 for HepG2 2.2.15 cells to EC50 for HBV; format: functional
Procedure, shortened: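 In HepG2 2.2.15 cells: SI calculated as CC50 (50% extinction of the cells) divided by EC50 (50% inhibition of cytoplasmic HBV-DNA synthesis).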

[2] = Metabolic stability assessed as half life in human plasma; format: ADME, cell-free

SMILES: CC(C)C[C@H](N)C(=O)SCCOP(=O)(COCCn1cnc2c(N)ncnc21)OCCSC(=O)[C@@H](N)CC(C)C.Cl
CC50 (HepG2): 3410 µM
EC50 (Hepatitis B virus): 0.211 µM
Ratio CC50/EC50 [1]: 16129

SMILES: CC(C)[C@H](N)C(=O)OCOP(=O)(COCCn1cnc2c(N)ncnc21)OCOC(=O)[C@@H](N)C(C)C.Cl
CC50 (HepG2): 3380 µM
EC50 (Hepatitis B virus): 0.304 µM
Ratio CC50/EC50 [1]: 11094

SMILES: Cl.Nc1ncnc2c1ncn2CCOCP(=O)(OCCOC(=O)[C@@H](N)Cc1ccccc1)OCCOC(=O)[C@@H](N)Cc1ccccc1
CC50 (HepG2): 2590 µM
half-life [2]: 0.25 h
EC50 (Hepatitis B virus): 0.311 µM
Ratio CC50/EC50 [1]: 8354

SMILES: CC(C)(C)C(=O)OCOP(=O)(COCCn1cnc2c(N)ncnc21)OCOC(=O)C(C)(C)C.Cl
CC50 (HepG2): 540 µM
half-life [2]: 0.75 h
EC50 (Hepatitis B virus): 0.517 µM
Ratio CC50/EC50 [1]: 1044

EC50 (Hepatitis B virus): 0.0807 µM
SMILES: Cl.Nc1ccn([C@@H]2CS[C@H](CO)O2)c(=O)n1
CC50 (HepG2): 230 µM
Ratio CC50/EC50 [1]: 2850

SMILES: CC(C)[C@H](N)C(=O)OCCOP(=O)(COCCn1cnc2c(N)ncnc21)OCCOC(=O)[C@@H](N)C(C)C.Cl
CC50 (HepG2): 2590 µM
half-life [2]: 2 h
EC50 (Hepatitis B virus): 1.31 µM
Ratio CC50/EC50 [1]: 1974

SMILES: Cl.Nc1ncnc2c1ncn2CCOCP(=O)(OCOC(=O)[C@@H](N)Cc1ccccc1)OCOC(=O)[C@@H](N)Cc1ccccc1
EC50 (Hepatitis B virus): 0.659 µM
Ratio CC50/EC50 [1]: 23312

SMILES: CC(C)[C@H](N)C(=O)SCCOP(=O)(COCCn1cnc2c(N)ncnc21)OCCSC(=O)[C@@H](N)C(C)C.Cl
EC50 (Hepatitis B virus): 0.752 µM
Ratio CC50/EC50 [1]: 38167

SMILES: C[C@H](N)C(=O)OCCOP(=O)(COCCn1cnc2c(N)ncnc21)OCCOC(=O)[C@H](C)N.Cl
CC50 (HepG2): 1840 µM
EC50 (Hepatitis B virus): 12.5 µM
Ratio CC50/EC50 [1]: 146

SMILES: CC(C)C[C@H](N)C(=O)OCOP(=O)(COCCn1cnc2c(N)ncnc21)OCOC(=O)[C@@H](N)CC(C)C.Cl
CC50 (HepG2): 8560 µM
EC50 (Hepatitis B virus): 0.341 µM
Ratio CC50/EC50 [1]: 25111

SMILES: CC(C)C[C@H](N)C(=O)OCCOP(=O)(COCCn1cnc2c(N)ncnc21)OCCOC(=O)[C@@H](N)CC(C)C.Cl
CC50 (HepG2): 6640 µM
half-life [2]: 4.5 h
EC50 (Hepatitis B virus): 0.0952 µM
Ratio CC50/EC50 [1]: 69523

SMILES: Cl.Nc1ncnc2c1ncn2CCOCP(=O)(OCCSC(=O)[C@@H](N)Cc1ccccc1)OCCSC(=O)[C@@H](N)Cc1ccccc1
EC50 (Hepatitis B virus): 0.208 µM
Ratio CC50/EC50 [1]: 52727

SMILES: C[C@H](N)C(=O)SCCOP(=O)(COCCn1cnc2c(N)ncnc21)OCCSC(=O)[C@H](C)N.Cl
CC50 (HepG2): 2420 µM
EC50 (Hepatitis B virus): 1.56 µM
Ratio CC50/EC50 [1]: 1548

SMILES: Cl.NCC(=O)SCCOP(=O)(COCCn1cnc2c(N)ncnc21)OCCSC(=O)CN
CC50 (HepG2): 259 µM
EC50 (Hepatitis B virus): 10.2 µM
Ratio CC50/EC50 [1]: 25
